ChEMBL document CHEMBL2424657, “Identification of the KDM2/7 histone lysine demethylase subfamily inhibitor and its antiproliferative activity” (J Med Chem, 2013)

Biological target: Lysine-specific demethylase 7A/7B (Mus musculus) (UniProt Q3UWM4+Q80TJ7)
Assay: Inhibition of KDM7A/7B in mouse N2a cells assessed as H3K27me2 level after 24 hrs by Western blot analysis
Assay type: cell-based
How it was run: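 Cells (5×10^5) were treated for 24 h in OPTI-MEM and lysed in SDS buffer. Equal protein amounts, set by Bradford assay, were resolved on 4–20% SDS-PAGE and blotted. Blots were probed with anti-H3K27me2 (1:1000) and anti-H3 (1:100000) as loading reference, detected with an HRP secondary antibody, and visualized by ECL.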

Lysine-specific demethylase 7A/7B (Mus musculus), sequence (Q3UWM4 whole entry, looked up): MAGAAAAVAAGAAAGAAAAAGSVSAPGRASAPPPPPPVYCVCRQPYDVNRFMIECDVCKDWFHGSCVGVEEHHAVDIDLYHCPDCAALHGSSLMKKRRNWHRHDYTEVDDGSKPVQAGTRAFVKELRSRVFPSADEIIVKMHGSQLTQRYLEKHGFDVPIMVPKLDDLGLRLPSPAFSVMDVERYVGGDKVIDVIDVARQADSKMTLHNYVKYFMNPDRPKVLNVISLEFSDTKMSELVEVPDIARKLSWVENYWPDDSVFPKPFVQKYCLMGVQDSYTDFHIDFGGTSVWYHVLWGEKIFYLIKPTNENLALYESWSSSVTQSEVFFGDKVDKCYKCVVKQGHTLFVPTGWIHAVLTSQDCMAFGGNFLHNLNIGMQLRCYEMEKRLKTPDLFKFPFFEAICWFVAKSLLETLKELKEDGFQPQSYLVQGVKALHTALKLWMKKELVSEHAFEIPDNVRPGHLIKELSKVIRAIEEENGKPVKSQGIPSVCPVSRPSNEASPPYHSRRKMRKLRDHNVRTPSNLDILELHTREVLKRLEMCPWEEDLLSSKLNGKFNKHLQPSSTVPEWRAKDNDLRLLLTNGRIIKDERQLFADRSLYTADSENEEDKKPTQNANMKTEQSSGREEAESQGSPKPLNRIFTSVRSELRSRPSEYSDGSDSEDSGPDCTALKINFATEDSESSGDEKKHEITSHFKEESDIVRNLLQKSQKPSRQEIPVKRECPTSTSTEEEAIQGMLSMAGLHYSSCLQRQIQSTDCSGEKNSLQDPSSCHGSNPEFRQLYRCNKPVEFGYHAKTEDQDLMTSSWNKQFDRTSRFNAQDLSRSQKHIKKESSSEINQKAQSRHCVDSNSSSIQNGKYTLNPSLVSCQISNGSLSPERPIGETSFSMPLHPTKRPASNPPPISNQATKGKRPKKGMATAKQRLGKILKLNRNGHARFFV
Lysine-specific demethylase 7A/7B (Mus musculus), sequence (Q80TJ7 whole entry, looked up): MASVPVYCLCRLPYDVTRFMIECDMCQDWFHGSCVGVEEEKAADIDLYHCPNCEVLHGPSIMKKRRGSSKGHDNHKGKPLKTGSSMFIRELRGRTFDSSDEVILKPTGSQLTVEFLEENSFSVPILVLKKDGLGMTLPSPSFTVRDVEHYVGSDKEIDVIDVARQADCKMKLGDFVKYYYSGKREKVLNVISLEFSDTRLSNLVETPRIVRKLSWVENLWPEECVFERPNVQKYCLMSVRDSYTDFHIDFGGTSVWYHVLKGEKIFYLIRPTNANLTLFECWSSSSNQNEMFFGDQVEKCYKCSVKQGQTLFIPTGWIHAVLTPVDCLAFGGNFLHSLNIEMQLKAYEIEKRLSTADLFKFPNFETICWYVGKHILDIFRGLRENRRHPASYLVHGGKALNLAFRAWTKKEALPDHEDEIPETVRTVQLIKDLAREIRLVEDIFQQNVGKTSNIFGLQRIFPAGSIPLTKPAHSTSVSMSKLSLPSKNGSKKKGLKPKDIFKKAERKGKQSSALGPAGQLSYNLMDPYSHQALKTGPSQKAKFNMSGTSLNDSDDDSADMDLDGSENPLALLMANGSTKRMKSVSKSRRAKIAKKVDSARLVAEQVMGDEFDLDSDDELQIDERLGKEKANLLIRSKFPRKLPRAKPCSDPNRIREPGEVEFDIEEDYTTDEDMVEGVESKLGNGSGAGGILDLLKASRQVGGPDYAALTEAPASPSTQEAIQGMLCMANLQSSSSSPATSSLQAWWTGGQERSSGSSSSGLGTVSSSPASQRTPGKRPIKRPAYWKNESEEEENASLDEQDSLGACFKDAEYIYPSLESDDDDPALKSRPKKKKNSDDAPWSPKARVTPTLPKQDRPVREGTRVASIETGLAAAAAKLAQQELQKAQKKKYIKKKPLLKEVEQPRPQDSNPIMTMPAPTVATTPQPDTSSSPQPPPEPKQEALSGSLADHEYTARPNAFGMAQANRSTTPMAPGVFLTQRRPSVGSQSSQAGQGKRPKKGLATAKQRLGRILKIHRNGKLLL

O=C(O)CCN(O)C(=O)CCCCCCCCC1CC1
inhibition: Dose-dependent effect
